Measurements of several laboratories.
Protocols differ between the studies behind these lines. Converted amounts (≈) assume the structure as drawn.

With `O=C(NC(=S)Nc1nccs1)c1ccco1` the IC50 was 12900 nM (Leishmania major; parasite growth, resazurin; promastigote).
For `CN[C@H](CC(C)C)C(=O)N[C@H]1C(=O)N[C@@H](CC(N)=O)C(=O)N[C@H]2C(=O)N[C@H]3C(=O)N[C@H](C(=O)N[C@H](C(=O)O)c4cc(O)cc(O)c4-c4cc3ccc4O)[C@H](O)c3ccc(c(Cl)c3)Oc3cc2cc(c3O[C@@H]2O[C@H](CO)[C@@H](O)[C@H](O)[C@H]2O[C@H]2C[C@](C)(N)[C@H](O)[C@H](C)O2)Oc2ccc(cc2Cl)[C@H]1O`, the MIC was 2 µM (≈ 2.9 µg/mL) (Enterococcus faecalis; microbial growth; ATCC29212).
With `C=CC(=O)NC1CCN(c2ncc3ncnc(Nc4ccc(Oc5ccc6c(c5)ncn6C)c(C)c4)c3n2)CC1` the EC50 was 10.2 nM (SNU-216; cell growth or viability).
`C=C(COCc1ccc(F)cc1)[C@@H]1CC[C@@H](C)C[C@H]1OCc1ccc(F)cc1` has an inhibition of 61.5% (HeLa; cell growth or viability, MTT; 30 µM, 72 h).
`CN[C@@H]1[C@@H](O[C@H]2O[C@H](CO)[C@@H](N)[C@H](O)[C@H]2O)OC2C[C@@H](N)[C@@H](O[C@H]3[C@H](O)[C@@H](O)[C@H](N)C[C@@H]3N)OC2[C@@H]1O` (stereo partly shown) has an MIC of greater than 40 µM (Vibrio alginolyticus; microbial growth; 24 h).
The IC50 of `O=C(NC(=S)Nc1cccc(O)c1)c1cccs1` is reported as 290 nM (Leishmania major; parasite growth, resazurin; promastigote).
The MIC of `O=C(N[C@H](CO)[C@H](O)c1ccc([N+](=O)[O-])cc1)C(Cl)Cl` is reported as 1.25 to 2.5 µM (≈ 0.404 to 0.808 µg/mL) (Vibrio alginolyticus; microbial growth; 24 h).
`COc1ccc(COC[C@@](O)(CNCc2ccccc2)[C@@H]2CC[C@@H](C)C[C@H]2OCc2ccc(OC)cc2)cc1` gave an inhibition of 93.8% (HeLa; cell growth or viability, MTT; 10 µM, 72 h).
With `O=C(NC(=S)Nc1ccccc1O)c1ccco1` the IC50 was 6080 nM (Leishmania major; parasite growth, resazurin; promastigote).
`C[C@@H]1CC[C@@H]([C@@](O)(CNCc2ccccc2)COCc2ccccc2)[C@H](OCc2ccccc2)C1` has an inhibition of 98.2% (HeLa; cell growth or viability, MTT; 30 µM, 72 h).
The IC50 of `Cc1nc(NC(=S)NCc2ccco2)nc(-c2ccccc2)c1C(=O)N1CCC(C(=O)O)CC1` is reported as 180 nM (Leishmania major; parasite growth, resazurin; promastigote).
For `Cc1cc(NC(=O)C=Cc2ccccc2)cc(-c2ccnc(N3CCC(CO)CC3)c2)c1`, the inhibition was 81.8% (HeLa; cell growth or viability, MTT; 5 µM).
The inhibition of `C[C@@H]1CC[C@@H]([C@](C)(O)CNCc2ccc(F)cc2)[C@H](OCc2ccccc2)C1` is reported as 60.1% (HeLa; cell growth or viability, MTT; 30 µM, 72 h).
